Laboratory results taken from PubChem BioAssay.
Active and inactive are the calls of the source.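 The calls were made as follows, unless noted: active = viability at or under a set limit in both replicates, limit being median viability minus 3 SD (cut at about 48% in these data, passing the limit was not always enough); inconclusive = at or under the limit in just one replicate; inactive = at or above the limit in both replicates.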

Legend:
[1] = Her2 expression decrease, cell viability multiplex – SKBR3 breast tumor cells, AlphaScreen, ATP viability, primary screen (AID 461;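 active = Her2 level under about 52% in both replicate screens, with viability over 70% of control, limit read from the data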;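 as to Her2 level: lower value means less Her2 protein in the cells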;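 as to viability: percent of carrier control wells set as 100% viability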); conditions: SKBR3 Her2 protein level, 18-24 h, measured here: SKBR3 viability, ATP luminescence, at 10 µM
[2] = biological target: Receptor tyrosine-protein kinase erbB-2 (Homo sapiens) (UniProt P04626); assay: as above; conditions: 18-24 h, at 10 µM, stronger effect = lower value
[3] = reduced viability of SK-BR-3 breast cancer cells – cell-based, 24 h, human, pilot screen (AID 572;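 active = viability at or below 10% of carrier control in both of two separate runs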;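 also: compound exposure lasted between 18 and 24 h rather than exactly 24 h; 100% = carrier-treated control wells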); conditions: SK-BR-3 viability, CellTiter-Glo luminescence, at 10 µM, stronger effect = lower value
[4] = HUVEC growth inhibition – cell-based, human, primary screen (AID 575;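 active = viability at or below 30% in both replicate assays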;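 also: 100% = median of untreated cell wells with 0.1% DMSO on each plate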); conditions: HUVEC proliferation, CellTiter-Glo luminescence, 72 h; at 10 µM; stronger effect = lower value
In short: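 Assay system: Primary human umbilical vein endothelial cells | Quantity: 1250 cells per well | Medium: Supplemented EBM, 2% fetal bovine serum | Detection: CellTiter-Glo luminescence measuring cellular ATP | Read-out: % viability vs DMSO wells | Plate: Collagen-coated 384-well format | Times: 72 h exposure, 37 °C, 5% CO2, 30 min RT equilibration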

[5] = H69AR cell proliferation blockers – human, duplicate replicates, primary screen (AID 580); conditions: H69AR lung tumor cells viability, ATP luminescence, 72 h; at 10 µM; stronger effect = lower value;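 also: 100% = mean luminescence of untreated wells and 0% = no signal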
[6] = MRP1 drug-resistance reversers in H69AR cells – cell-based, doxorubicin co-treatment, pilot screen (AID 601;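 active = viability loss from added drug above about 55%, and viability with drug at most 40%, in both replicates, limit read from the data, passing the limit was not always enough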); conditions: CellTiter-Glo, 72 h, at 10 µM; for differential viability (reversal): stronger effect = higher value
[7] = yeast transport mutant growth inhibition pilot in 384-well plates, post-Golgi transport modulator project (AID 636; in the data active = inhibition above about 31%); conditions: absorbance 615 nm, about 18 h, stronger effect = higher value
[8] = growth suppression of yeast trafficking mutant, preliminary HTS, modulators of trafficking downstream of Golgi apparatus project, 1536-format plate, OD 615 nm (AID 637; in the data active = inhibition above about 30%); conditions: yeast transport mutant growth, absorbance 615 nm, 18 h; stronger effect = higher value
[9] = H69AR cells + 2 uM doxorubicin, measured here: viability with 2 uM doxorubicin, stronger effect = lower value
[10] = H69AR cells, compound alone cytotoxicity

Sequence of Receptor tyrosine-protein kinase erbB-2 (Homo sapiens) (P04626 whole entry, looked up): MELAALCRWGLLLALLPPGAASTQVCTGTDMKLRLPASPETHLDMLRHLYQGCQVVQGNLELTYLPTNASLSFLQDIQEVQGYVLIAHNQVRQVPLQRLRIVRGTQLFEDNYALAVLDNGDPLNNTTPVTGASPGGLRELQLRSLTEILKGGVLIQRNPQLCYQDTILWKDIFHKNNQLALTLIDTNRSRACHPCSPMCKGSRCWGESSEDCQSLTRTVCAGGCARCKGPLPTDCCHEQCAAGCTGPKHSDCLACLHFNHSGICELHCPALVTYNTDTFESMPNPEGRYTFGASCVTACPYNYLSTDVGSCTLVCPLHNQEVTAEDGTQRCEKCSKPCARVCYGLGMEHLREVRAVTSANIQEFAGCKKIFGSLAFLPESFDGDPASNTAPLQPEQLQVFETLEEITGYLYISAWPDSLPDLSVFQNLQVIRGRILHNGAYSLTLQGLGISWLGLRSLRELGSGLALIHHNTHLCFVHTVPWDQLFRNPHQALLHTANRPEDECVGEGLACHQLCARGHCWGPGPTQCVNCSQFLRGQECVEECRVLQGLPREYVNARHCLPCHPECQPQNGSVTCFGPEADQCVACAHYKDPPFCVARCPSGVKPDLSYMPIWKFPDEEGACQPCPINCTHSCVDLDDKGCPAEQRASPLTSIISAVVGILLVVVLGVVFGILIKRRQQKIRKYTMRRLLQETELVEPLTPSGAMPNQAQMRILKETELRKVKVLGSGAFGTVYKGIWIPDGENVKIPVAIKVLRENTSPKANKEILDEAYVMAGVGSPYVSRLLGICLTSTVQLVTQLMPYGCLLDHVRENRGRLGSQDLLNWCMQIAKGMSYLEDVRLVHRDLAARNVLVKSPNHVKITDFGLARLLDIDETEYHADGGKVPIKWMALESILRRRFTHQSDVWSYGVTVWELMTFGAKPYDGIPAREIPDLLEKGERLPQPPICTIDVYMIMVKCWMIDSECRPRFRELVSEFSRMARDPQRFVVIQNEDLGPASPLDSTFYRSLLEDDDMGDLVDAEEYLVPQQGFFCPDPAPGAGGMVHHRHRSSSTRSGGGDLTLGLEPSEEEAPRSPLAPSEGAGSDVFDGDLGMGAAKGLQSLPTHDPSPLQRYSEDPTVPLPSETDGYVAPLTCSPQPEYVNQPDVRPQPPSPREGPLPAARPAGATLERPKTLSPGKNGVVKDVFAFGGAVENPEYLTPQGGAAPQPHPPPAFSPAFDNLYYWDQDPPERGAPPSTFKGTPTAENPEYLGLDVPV

Compound	viability [1] [%]	Her2 level [2]	viability [3]	viability [4]	viability [5]	differential viability (reversal) ([6]; H69AR cells + 2 uM doxorubicin)	viability [6, 9] [%]	viability [6, 10] [%]	inhibition [7]	inhibition [8]
CCOC(=O)/C=C1\SCC(=O)N1Cc1ccc(Br)cc1	112	94% (inactive)	112% (inactive)	79.5% (inactive)	97.3% (inactive)	3.96% (inactive)	93.3	97.3	-7.67% (inactive)	4.13% (inactive)
CCOc1ccc(NCc2nnc(SCC(=O)Nc3cc(C)on3)n2-c2ccccc2OC)cc1	106	79% (inactive)	106% (inactive)	41.7% (inactive)	13.1% (active)	-19% (inactive)	32.1	13.1	-4.8% (inactive)	2.86% (inactive)
Cc1cc(NC(=O)CSc2nc3ccsc3c(=O)n2NC(=O)c2ccccc2)no1	94.5	100% (inactive)	94.5% (inactive)	93.9% (inactive)	97.1% (inactive)	12% (inactive)	85.1	97.1	-0.93% (inactive)	13.8% (inactive)
Cc1oc2cc(O)ccc2c(=O)c1-c1cnn(-c2ccccc2)c1	93.5	90% (inactive)	93.5% (inactive)	85% (inactive)	96.5% (inactive)	-1.5% (inactive)	98	96.5	-5.13% (inactive)	13.3% (inactive)
Cc1cccc(N2CCN(S(=O)(=O)c3ccc4c(c3)CCC(=O)N4)CC2C)c1 (stereo not given)	110	95% (inactive)	110% (inactive)	84.7% (inactive)	73.6% (inactive)	-10.3% (inactive)	83.9	73.6	-5.13% (inactive)	-2.18% (inactive)
CCC(=O)N1Cc2ccccc2-c2ccccc2C1=O	102	91% (inactive)	102% (inactive)	80.1% (inactive)	90% (inactive)	4.75% (inactive)	85.2	90	-5.06% (inactive)	4.76% (inactive)
CCOC(=O)N1CCC(N2C(=O)c3ccccc3C2Nc2ccc3c(C)cc(=O)oc3c2)CC1 (stereo not given)	76	105% (inactive)	76% (inactive)	115% (inactive)	83.4% (inactive)	13.9% (inactive)	69.5	83.4	-1.79% (inactive)	-2.67% (inactive)
CCCn1c(SCC(=O)N2CCCc3ccccc32)nnc1-c1ccccn1	84.5	102% (inactive)	84.5% (inactive)	103% (inactive)	95.1% (inactive)	1.95% (inactive)	93.2	95.1	-4.67% (inactive)	5.16% (inactive)
Cc1ccccc1CS(=O)(=O)Cc1ccc(C(=O)NCCCN2CCOCC2)o1	77	97% (inactive)	77% (inactive)	104% (inactive)	98.2% (inactive)	3.12% (inactive)	95.1	98.2	-0.39% (inactive)	-6.13% (inactive)
O=C1CCCC2=C1C(c1ccsc1)CC(=O)N2c1ccccc1 (stereo not given)	90.5	96% (inactive)	90.5% (inactive)	113% (inactive)	92.4% (inactive)	-3.37% (inactive)	95.7	92.4	-3.29% (inactive)	-3.82% (inactive)
COC(=O)c1cc2oc(C)cc2n1CC(=O)N(C)c1ccccc1	93	92.5% (inactive)	93% (inactive)	83.2% (inactive)	95.4% (inactive)	7.45% (inactive)	88	95.4	-1.92% (inactive)	-2.17% (inactive)
Cc1cc(C(=O)Nc2ccccc2C#N)n(-c2ccccc2)n1	97.5	100% (inactive)	97.5% (inactive)	92.8% (inactive)	93.9% (inactive)	-3.06% (inactive)	97	93.9	2.93% (inactive)	0% (inactive)
COCCn1c(C)cc(C(=O)CSc2nc3ccccc3c(=O)[nH]2)c1C	88.5	67% (inactive)	88.5% (inactive)	64.6% (inactive)	80.9% (inactive)	-8.01% (inactive)	88.9	80.9	-5.47% (inactive)	-3.61% (inactive)
Cc1ccc(C)c(N(CC(=O)NCc2ccco2)C(=O)CCC(=O)Nc2ccccn2)c1	93	92% (inactive)	93% (inactive)	81.8% (inactive)	68.6% (inactive)	-5.34% (inactive)	74	68.6	-3.25% (inactive)	-1.43% (inactive)
Cn1nc(C(=O)N2CCOCC2)c2ccccc2c1=O	93	114% (inactive)	93% (inactive)	88.9% (inactive)	89.3% (inactive)	5.89% (inactive)	83.4	89.3	-1.3% (inactive)	0.67% (inactive)
Cc1ccc(/C=c2\sc3nc(-c4ccccc4Br)nn3c2=O)o1	89	85% (inactive)	89% (inactive)	110% (inactive)	95.5% (inactive)	6.48% (inactive)	89	95.5	-7.47% (inactive)	10.7% (inactive)

Compound	viability [1] [%]	Her2 level [2]	viability [3]	viability [4]	viability [5]	differential viability (reversal) ([6]; H69AR cells + 2 uM doxorubicin)	viability [6, 9] [%]	viability [6, 10] [%]	inhibition [7]	inhibition [8]
COC(=O)c1cccc(NC(=O)CSc2nnc(COc3ccc(C#N)cc3)n2-c2ccccc2)c1	92	112% (inactive)	92% (inactive)	105% (inactive)	87.8% (inactive)	-1.66% (inactive)	89.4	87.8	3.38% (inactive)	-3.02% (inactive)
Cc1cc(-c2ccccc2)c2nncn2n1	106	96% (inactive)	106% (inactive)	116% (inactive)	89.9% (inactive)	5.82% (inactive)	84.1	89.9	-8.27% (inactive)	2.42% (inactive)
COc1cccc(C(=O)CN2CCC(NC(=O)NC3CCCCC3)CC2)c1	92	101% (inactive)	92% (inactive)	102% (inactive)	98.1% (inactive)	6.55% (inactive)	91.5	98.1	-5.79% (inactive)	-2% (inactive)
CCc1cc2c(=O)n(C(C)C(=O)OC3CCCCC3)cnc2s1 (stereo not given)	102	117% (inactive)	102% (inactive)	90.1% (inactive)	81.6% (inactive)	-4.32% (inactive)	85.9	81.6	-6.62% (inactive)	-5.83% (inactive)
CC(C)OCCCNC(=O)c1cc2c(s1)CS(=O)(=O)C2	99	104% (inactive)	99% (inactive)	90.3% (inactive)	94.6% (inactive)	-1.46% (inactive)	96.1	94.6	1.03% (inactive)	-8.5% (inactive)
CC(NC(=O)c1ccccc1NC(=O)c1ccco1)C(=O)O (stereo not given)	106	68% (inactive)	106% (inactive)	89% (inactive)	86.7% (inactive)	2.01% (inactive)	84.7	86.7	-2.63% (inactive)	2.1% (inactive)
Cn1c2ccc(F)cc2c2ncn(CCN3CCOCC3)c(=O)c21	88.5	82.5% (inactive)	88.5% (inactive)	98.6% (inactive)	97.4% (inactive)	6.95% (inactive)	90.4	97.4	-6% (inactive)	-3.02% (inactive)
O=C(Nc1ccccc1-c1ccccc1)NC1CCN(CC(=O)N2CCOCC2)CC1	98	103% (inactive)	98% (inactive)	91.7% (inactive)	99.3% (inactive)	7.87% (inactive)	91.4	99.3	-2.34% (inactive)	-3.11% (inactive)
O=C1CC(c2ccc(Cl)cc2)n2nc(N3C(=O)c4ccccc4C3=O)nc2N1 (stereo not given)	106	93% (inactive)	106% (inactive)	95.5% (inactive)	91.8% (inactive)	-2.29% (inactive)	94.1	91.8	-3.16% (inactive)	4.59% (inactive)
CCn1nnnc1NCc1cccn1C	88	83% (inactive)	88% (inactive)	105% (inactive)	95.9% (inactive)	3.54% (inactive)	92.4	95.9	-4.27% (inactive)	2.3% (inactive)
CCOC(=O)c1cc(-c2ccco2)nc2c1c(C)nn2CCC#N	96	101% (inactive)	96% (inactive)	98% (inactive)	68.3% (inactive)	-16.2% (inactive)	84.5	68.3	4.05% (inactive)	3.97% (inactive)
O=C(Nc1ccc2c(c1)OCCO2)c1ccco1	83	106% (inactive)	83% (inactive)	78.7% (inactive)	86.5% (inactive)	6.8% (inactive)	79.7	86.5	2.47% (inactive)	-5.08% (inactive)
Cn1cnnc1SCC(=O)Nc1ccccc1Sc1ccccc1	107	91.5% (inactive)	107% (inactive)	113% (inactive)	98.8% (inactive)	8.32% (inactive)	90.4	98.8	-8.24% (inactive)	4.67% (inactive)
O=C(OCn1nnc2ccccc2c1=O)C1CCN(S(=O)(=O)c2cccs2)CC1	97	133% (inactive)	97% (inactive)	97.7% (inactive)	105% (inactive)	1.22% (inactive)	104	105	1.54% (inactive)	-4.67% (inactive)
Cc1ccc(CCNC(=O)C2CCCN(S(=O)(=O)c3cnc[nH]3)C2)cc1 (stereo not given)	102	121% (inactive)	102% (inactive)	101% (inactive)	101% (inactive)	6.71% (inactive)	94	101	-0.8% (inactive)	-2.17% (inactive)
